ChEMBL document CHEMBL1136055, “3-Heteroaryl-2-pyridones: benzodiazepine site ligands with functional delectivity for alpha 2/alpha 3-subtypes of human GABA(A) receptor-ion channels” (J Med Chem, 2002)

Key:
[1] = molecular target: GABA-A receptor; alpha-1/beta-3/gamma-2 (Homo sapiens) (UniProt P14867+P18507+P28472); assay: Modulatory effect on coapplication with GABA at human Gamma-aminobutyric acid A receptor alpha-1-beta-3-gamma-2 in Xenopus oocyte.
Summary of the method: (§1)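 Two-electrode voltage clamp of Xenopus oocytes transiently expressing human α1, α2 or α3 β3γ2S receptors. Test compound is co-applied with GABA at its EC20 (GABA range 4-30 µM). Result is the % change in GABA current, mean (SEM), n = 3-7, at the stated test compound concentration (µM).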

[2] = molecular target: T1, GABA-A receptor; alpha-1/beta-3/gamma-2 (Homo sapiens, UniProt P14867+P18507+P28472); assay: Inhibition of [3H]Ro-151788 binding to human GABA A receptor (alpha-1-beta-3-gamma-2) stably expressed in L(tk-) cells.; format: cell-based
T1 sequence (P14867 whole entry): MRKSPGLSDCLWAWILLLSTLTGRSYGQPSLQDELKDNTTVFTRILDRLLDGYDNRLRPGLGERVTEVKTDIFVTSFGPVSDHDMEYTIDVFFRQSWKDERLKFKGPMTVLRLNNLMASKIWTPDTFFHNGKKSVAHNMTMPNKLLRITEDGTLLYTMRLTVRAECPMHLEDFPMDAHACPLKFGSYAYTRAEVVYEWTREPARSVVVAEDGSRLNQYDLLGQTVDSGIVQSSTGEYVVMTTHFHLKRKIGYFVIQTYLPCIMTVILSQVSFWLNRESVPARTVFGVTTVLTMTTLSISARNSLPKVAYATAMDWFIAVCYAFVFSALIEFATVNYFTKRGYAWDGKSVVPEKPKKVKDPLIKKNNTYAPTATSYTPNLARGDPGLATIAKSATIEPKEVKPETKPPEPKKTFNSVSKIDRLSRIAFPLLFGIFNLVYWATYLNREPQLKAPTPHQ
T1 sequence (P18507 whole entry): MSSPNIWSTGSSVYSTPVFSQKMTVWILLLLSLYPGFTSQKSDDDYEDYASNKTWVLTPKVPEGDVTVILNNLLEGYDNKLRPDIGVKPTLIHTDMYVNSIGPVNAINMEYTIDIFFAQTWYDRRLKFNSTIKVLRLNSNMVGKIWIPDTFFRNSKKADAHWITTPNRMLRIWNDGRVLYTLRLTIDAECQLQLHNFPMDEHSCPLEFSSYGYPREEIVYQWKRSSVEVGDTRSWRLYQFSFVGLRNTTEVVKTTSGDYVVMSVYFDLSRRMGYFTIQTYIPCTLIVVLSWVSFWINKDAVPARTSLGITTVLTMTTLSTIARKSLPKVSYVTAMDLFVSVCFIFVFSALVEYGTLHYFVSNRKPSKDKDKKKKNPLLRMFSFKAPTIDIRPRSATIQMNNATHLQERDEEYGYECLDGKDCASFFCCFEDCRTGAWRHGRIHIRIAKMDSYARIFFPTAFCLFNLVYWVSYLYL
T1 sequence (P28472 whole entry): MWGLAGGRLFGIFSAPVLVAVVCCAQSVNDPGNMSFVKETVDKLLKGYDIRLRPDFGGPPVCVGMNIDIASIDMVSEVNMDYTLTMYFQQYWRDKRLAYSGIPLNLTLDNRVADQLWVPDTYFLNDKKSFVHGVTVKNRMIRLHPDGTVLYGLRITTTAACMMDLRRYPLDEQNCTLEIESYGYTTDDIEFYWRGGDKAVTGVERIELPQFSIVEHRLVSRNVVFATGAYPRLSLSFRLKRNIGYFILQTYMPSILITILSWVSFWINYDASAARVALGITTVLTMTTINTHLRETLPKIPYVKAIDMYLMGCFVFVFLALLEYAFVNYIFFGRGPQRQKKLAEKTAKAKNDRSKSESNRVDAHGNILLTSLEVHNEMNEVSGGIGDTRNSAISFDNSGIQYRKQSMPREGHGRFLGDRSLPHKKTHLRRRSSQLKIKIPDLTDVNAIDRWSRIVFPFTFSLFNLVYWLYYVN

[3] = molecular target: T2, GABA-A receptor; alpha-2/beta-3/gamma-2 (Homo sapiens, UniProt P18507+P28472+P47869); assay: Displacement of [3H]Ro-151788 from human Gamma-aminobutyric acid A receptor alpha-2-beta-3-gamma-2 stably expressed in L(tk-) cells; format: cell-based
T2 sequence (P18507 whole entry): T1 sequence (P18507 whole entry)
T2 sequence (P28472 whole entry): T1 sequence (P28472 whole entry)
T2 sequence (P47869 whole entry): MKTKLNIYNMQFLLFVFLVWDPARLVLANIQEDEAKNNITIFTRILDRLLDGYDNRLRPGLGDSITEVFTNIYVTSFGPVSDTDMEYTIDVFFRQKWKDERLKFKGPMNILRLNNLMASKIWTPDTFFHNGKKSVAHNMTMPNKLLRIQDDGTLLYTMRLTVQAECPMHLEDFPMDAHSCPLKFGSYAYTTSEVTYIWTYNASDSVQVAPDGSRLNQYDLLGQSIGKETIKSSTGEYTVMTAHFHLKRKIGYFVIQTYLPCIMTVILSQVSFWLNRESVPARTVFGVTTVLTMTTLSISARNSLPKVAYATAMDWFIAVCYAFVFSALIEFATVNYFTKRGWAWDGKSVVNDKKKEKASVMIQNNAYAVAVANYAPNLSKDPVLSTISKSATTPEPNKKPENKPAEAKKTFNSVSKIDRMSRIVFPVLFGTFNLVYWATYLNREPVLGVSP
Summary of the method: (§2)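 Competition binding against [3H]Ro15-1788 on cloned human α1/α2/α3/α5 β3γ2S receptors stably expressed in L(tk-) cells. Six to eight test concentrations spaced in half-log steps. Ki given as mean (SEM), n = 3-5, reported to two significant figures.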

[4] = molecular target: T3, GABA-A receptor; alpha-3/beta-3/gamma-2 (Homo sapiens, UniProt P18507+P28472+P34903); assay: Binding affinity by displacement of [3H]Ro-151788 from recombinant human gamma-aminobutyric-acid A receptor alpha3,beta3,gamma2 stably expressed in L cells; format: cell-based; summary of the method: as §2
T3 sequence (P18507 whole entry): T1 sequence (P18507 whole entry)
T3 sequence (P28472 whole entry): T1 sequence (P28472 whole entry)
T3 sequence (P34903 whole entry): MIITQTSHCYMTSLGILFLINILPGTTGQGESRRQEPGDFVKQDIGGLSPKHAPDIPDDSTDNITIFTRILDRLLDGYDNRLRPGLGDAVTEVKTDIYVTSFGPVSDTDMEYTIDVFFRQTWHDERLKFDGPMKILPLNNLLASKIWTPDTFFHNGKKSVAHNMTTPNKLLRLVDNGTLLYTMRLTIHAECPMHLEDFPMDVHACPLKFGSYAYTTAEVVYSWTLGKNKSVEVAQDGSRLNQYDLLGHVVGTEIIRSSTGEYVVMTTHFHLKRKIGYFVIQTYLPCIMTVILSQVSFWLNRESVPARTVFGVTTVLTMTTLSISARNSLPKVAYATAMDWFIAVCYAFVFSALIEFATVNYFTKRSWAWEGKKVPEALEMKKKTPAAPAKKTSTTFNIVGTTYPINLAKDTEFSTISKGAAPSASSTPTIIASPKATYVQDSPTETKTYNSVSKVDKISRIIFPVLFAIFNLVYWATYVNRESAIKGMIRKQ

[5] = molecular target: GABA-A receptor; alpha-2/beta-3/gamma-2 (Homo sapiens) (UniProt P18507+P28472+P47869); assay: Modulatory effect on coapplication with GABA at human Gamma-aminobutyric acid A receptor alpha-2-beta-3-gamma-2 expressed inXenopus oocytes; format: cell-based; details: Oocyte; summary of the method: as §1

percent modulation of GABA EC20 response [1] [%] | Ki [2] [nM] | Ki [3] [nM] | Ki [4] [nM] | percent modulation of GABA EC20 response [5] [%] | SMILES
7 | 17 | 8.6 | 3.4 | 80 | COc1ccc(-c2cc(-c3nc(C)cs3)c(=O)n(C)c2-c2ccncc2)cc1
7 | 17 | 6.6 | 4.1 | 33 | COc1ccc(-c2cc(-c3nc(C)cs3)c(=O)n(C)c2-c2ccnnc2)cc1
